The source of these data is paper PMC3423201 (Molecular cancer therapeutics, 2011).

Read-outs that look alike come from different tables or passages of the source.

The inhibition is the percentage by which the read-out fell short of the control. One may read the Vmax as the top rate of the reaction or transport when substrate is in excess. One may read the IC50 as the concentration at which inhibition is half-maximal. Lower therefore signals greater potency in that assay. The term Km denotes the concentration of substrate that gives half-maximal velocity.

The target of data set [1] is T1, AMACR-MBP (Homo sapiens, UniProt Q9UHK6).
T1 sequence (Q9UHK6 1-382): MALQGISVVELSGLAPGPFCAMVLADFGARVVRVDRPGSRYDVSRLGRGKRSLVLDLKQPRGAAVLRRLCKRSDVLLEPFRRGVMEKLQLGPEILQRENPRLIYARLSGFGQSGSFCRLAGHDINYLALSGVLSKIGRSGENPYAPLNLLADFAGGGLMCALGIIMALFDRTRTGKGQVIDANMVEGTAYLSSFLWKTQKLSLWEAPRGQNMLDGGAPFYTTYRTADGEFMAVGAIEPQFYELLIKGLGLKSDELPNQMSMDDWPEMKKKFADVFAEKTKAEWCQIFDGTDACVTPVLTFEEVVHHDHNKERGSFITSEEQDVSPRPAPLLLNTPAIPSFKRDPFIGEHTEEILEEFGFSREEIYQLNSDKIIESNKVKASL
The data set is described as follows: High-throughput screen for AMACR inhibitors. The format is biochemical. Conditions: for inhibition at 100 µM: read-out: inhibition (decrease of fractional activity) in HTS. Put shortly:
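Recombinant AMACR-MBP was expressed in E. coli TB1, purified on a maltose column and dialysed into 100 mM Na/K/Pi pH 7.25. Enzyme (0.3 μM) was incubated with 100 μM test compound (1% DMSO) and 150 μM [2,3-3H]Pri-CoA (60 Ci/mol) in buffer with 0.125 mg/mL BSA for 30 min at 37°C. Reactions were acid-quenched, neutralised and passed through C18 SPE, and released 3H2O was scintillation-counted. Fractional activity was calculated against each row's no-inhibitor control after no-enzyme background subtraction; <0.8 was flagged as a hit.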

Data set [2] addresses T1, AMACR-MBP. The data set is described as follows: Kitz-Wilson analysis of time-dependent inactivation. The format is biochemical. The following applies: for KI (inactivation): 37°C, Kitz-Wilson transformation. In outline:
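Inactivation mixtures at 37°C contained test compound at a series of concentrations and 5 μM AMACR-MBP, started with enzyme. At timed points from zero, 2 μL was diluted 50-fold into buffer with 150 μM [2,3-3H]Pri-CoA (100 nM final enzyme) and reacted for 30 min, then SPE/scintillation. Activity remaining was expressed versus time-matched no-inhibitor controls. T1/2 was regressed against 1/[I], giving kinact = ln2/y-intercept and KI(inact) = −1/x-intercept.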

Another data set has as its system WPMY1. Briefly: In-vitro LD50, alamarBlue viability, WPMY1. The class given is cell-based, human. The following applies: WPMY1, 48 hours. Put shortly:
(§1)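 Cells were plated at 10,000 per well in triplicate and allowed to attach overnight. Medium was replaced with test compound (0–500 μM or 0–400 μM depending on compound) for 48 h. Cells were then incubated with alamarBlue for 4 h and fluorescence read at 544 ex/590 em. After media-only background subtraction, viability was expressed as a percent of the vehicle control. LD50 came from a 4-parameter variable-slope fit with the bottom constrained to zero.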
(Resazurin is reduced to fluorescent resorufin, in cell work by metabolically active cells.)

The subject of another data set is PC3. Briefly: In-vitro LD50, alamarBlue viability, PC3. The format is cell-based, human. The following applies: PC3, 48 hours. Put shortly:
as §1

A further data set has as its system LAPC4. Briefly: In-vitro LD50, alamarBlue viability, LAPC4. The format is cell-based, human. Conditions: LAPC4, 48 hours. In outline:
as §1

For a further data set, the system named is LNCaP. Briefly: In-vitro LD50, alamarBlue viability, LNCaP. The format is cell-based, human. Conditions: 48 hours. In outline: as §1
A short description of the next data set: Mode of cell death. The following applies: Supplementary Figure S7. The format is cell-based.
Data set [3] addresses T1, AMACR-MBP. Briefly: Kinetic parameters. The class given is biochemical. The following applies: 0.3 μM AMACR-MBP, 37°C, ± SEM. Put shortly: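 Reactions of 185 μL held 0.3 μM AMACR-MBP in Na/K/Pi pH 7.25 with BSA at 37°C. [2,3-3H]Pri-CoA was used at 1–400 μM (twelve levels), all at 60 Ci/mol, and reactions were started with enzyme. Aliquots of 20 μL were taken at 0–900 s and quenched in 2 M HCl, with no-enzyme backgrounds at each time point. Aliquots were processed by SPE/scintillation, DPM were converted to rates, and rates were fitted directly to Michaelis-Menten.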

Data set [4] deals with T1, AMACR-MBP. The data set is described as follows: AMACR inhibitor IC50 determination. The format is biochemical. Put shortly: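 Run as the plate screen (0.3 μM AMACR-MBP, 100 μM [2,3-3H]Pri-CoA, SPE and scintillation read-out), adding enzyme last. Test compound was dosed at 1–1000 μM, extended to 1–750 nM for selected compounds, from 100% DMSO stocks, giving 2–6% DMSO, in triplicate. Fractional activity was fitted by 3-parameter log(inhibitor)-response regression.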

For another data set, the target named is T2, AMACR (Homo sapiens, UniProt Q9UHK6).
T2 sequence (Q9UHK6 1-382): T1 sequence (Q9UHK6 1-382)
Briefly: Pre-incubation of AMACR with cysteine specific reagents, with or without ebselen. The class given is biochemical. The following applies: 20 mM dithithreitol, 5 mM tributylphosphine, 15 mM iodoacetamide.

Data set [5] relates to prostate cancer cell lines (LAPC4/LNCaP/PC3) compared to WPMY1. The format is cell-based, human. Conditions: highest vs lowest AMACR expressor. Put shortly: as §1
In data set [6] the target is T1, AMACR-MBP. Briefly: Effect of pre-incubation time on ebselen inhibition. The format is biochemical.
For data set [7] the following is noted: neuroprotective doses, 300 mg/day, oral; ref [44], [46]; cited from earlier work.

In the case of `Nc1c(/N=N/c2ccc(-c3ccc(/N=N/c4cc(S(=O)(=O)O)c5ccccc5c4N)cc3)cc2)cc(S(=O)(=O)O)c2ccccc12` [Congo Red, congo red], the inhibition at 100 µM at AMACR-MBP [1] is not below 20%.
As for `O=C1c2c(O)ccc(O)c2C(=O)c2c(NCCNCCO)ccc(NCCNCCO)c21` [mitoxantrone], the “inhibition of AMACR-MBP detected in library screen” value against AMACR-MBP [1] (100 μM, both JHDL and NCI/DTP libraries) is listed as “inhibition of AMACR-MBP”.
For `Cc1cc(O)c(-c2cc(O)c(C)cc2O)cc1O` [DMPMB, 2-(2,5-dihydroxy-4-methylphenyl)-5-methyl benzene-1,4-diol], the mode of inhibition entry at AMACR-MBP [2] was “irreversible inactivators”. Besides, the KI (inactivation) at AMACR-MBP [2] was determined as 24.3 µM. Also, the LD50 is 117.6 ± 1.011 µM in the data set on WPMY1, 101.1 ± 1.034 µM with PC3, 58.78 ± 1.058 µM in the data set on LAPC4 and 116.9 ± 1.033 µM with LNCaP. The “type of cell death induced” value in “Mode of cell death” was “necrotic cell death”.
As to `[3H]C(CCC(C)CCCC(C)CCCC(C)C)C([3H])(C)C(=O)SCCNC(=O)CCNC(=O)[C@H](O)C(C)(C)COP(=O)(O)OP(=O)(O)OC[C@H]1O[C@@H](n2cnc3c(N)ncnc32)[C@H](O)[C@@H]1OP(=O)(O)O` (some centres unmarked) [[2,3-^3H] Pri-CoA, [2,3-^3H] pristanoyl coenzyme A], the Vmax on AMACR-MBP [3] was found to be 294.9 ± 21.10 pmol/min.
Turning to `O=C1c2ccccc2[Se](=O)N1c1ccccc1` (centres unmarked) [ebselen oxide], the IC50 against AMACR-MBP [4] (100 μM [2,3-3H]Pri-CoA, 0.3 μM AMACR-MBP, enzyme initiated) was 0.8 µM.
Take `NC(=O)CI` [IAA, iodoacetamide]: the “effect of pre-incubation with cysteine specific reagent on AMACR-MBP activity” value (from here on “effect of pre-incubation”) on AMACR is reported as “does not abrogate AMACR-MBP activity”.
As to `CCCCP(CCCC)CCCC` [TBP, tributylphosphine], the “effect of pre-incubation” value on AMACR is listed as “does not abrogate AMACR-MBP activity”.
With `CC(C)CCCC(C)CCCC(C)CCCC(C)C(=O)SCCNC(=O)CCNC(=O)[C@H](O)C(C)(C)COP(=O)(O)OP(=O)(O)OC[C@H]1O[C@@H](n2cnc3c(N)ncnc32)[C@H](O)[C@@H]1OP(=O)(O)O` (some centres unmarked) [[2,3-^3H] Pri-CoA, [2,3-^3H] pristanoyl coenzyme A], the Km on AMACR-MBP [3] was 85.6 ± 17.1 µM.
For `CSc1nc(=S)c2[nH]c(=S)[nH]c2[nH]1` [MSDTP, 2-methylsulfanyl-7,9-dihydro-3H-purine-6,8-dithione], the mode of inhibition entry on AMACR-MBP [2] is reported as “covalent inactivators”.
In the case of `O[C@@H](CS)[C@@H](O)CS` (racemic) [DTT, dithithreitol], the “effect of pre-incubation” value at AMACR was “does not abrogate AMACR-MBP activity”.
As to `O=c1c2ccccc2[se]n1-c1ccccc1` [ebselen], the inhibition at 100 µM at AMACR-MBP [1] is not below 20%. For the same molecule, the IC50 against AMACR-MBP [4] is 2.79 µM. The mode of inhibition entry at AMACR-MBP [2] is given as “irreversible inactivators”. At AMACR-MBP [2], this molecule showed a KI (inactivation) of 24 µM. The LD50 with WPMY1 came to 467.1 ± 1.017 µM; in the data set with PC3, 332.3 ± 1.015 µM; in the data set on LAPC4, 98.43 ± 1.038 µM; with LNCaP, 71.96 ± 1.106 µM. In data set [5], the “difference in LD50 between LNCaP and WPMY1” value worked out at 5 fold. Also, the “type of cell death induced” value in the data set “Mode of cell death” was “necrotic cell death”. Besides, the figures for the “fractional activity of AMACR-MBP” value at AMACR-MBP [6] (no pre-incubation (enzyme initiated)) and at AMACR-MBP [6] (pre-incubation time of ≥ 5 minutes (substrate initiated)) were ~ 50% and “just above background”, respectively. For the same molecule, in data set [7], the “tolerability in clinical trials” value is “well tolerated”.
